Measured values from ChEMBL document CHEMBL4622914, “Development of a bioavailable boron-containing PI-103 Bioisostere, PI-103BE” (Bioorg Med Chem Lett, 2020).

Key:
MDA-MB-231 = assay: Antiproliferative activity against human MDA-MB-231 cells assessed as reduction in cell viability incubated for 4 days by coulter counter method; type: functional, cell-based; conditions: MDA-MB-231, 96 h
Summary of the method: (§1)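 Cancer cells were seeded at 50,000 per well in DMEM with 5% FBS. They were exposed to six compound doses for 4 days, with DMSO as vehicle control and a reference inhibitor as positive control. Cells were counted by Coulter counter. Survival ratio is treated cell number over vehicle cell number. IC50 was taken from dose–response curves. Triplicate experiments.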

[1] = Stability of compound in cell culture medium assessed as compound hydrolysis measured after 8 hrs; type: physicochemical
[2] = Stability of compound in cell culture medium assessed as compound hydrolysis measured after 0.5 hrs; type: physicochemical
[3] = Drug concentration in ovariectomized nu/nu mouse plasma assessed 3-(4-morpholinopyrido [3',2':4,5] furo [3,2-d] pyrimidin-2-yl)phenol at 10 mg/kg, ip measured after 1 hr by UHPLC-MS analysis; type: ADME, organism-based; conditions: in vivo
[4] = Stability of compound in cell culture medium assessed as compound hydrolysis measured after 1 hr; type: physicochemical
CWR22R = assay: Antiproliferative activity against human 22Rv1 cells assessed as reduction in cell viability incubated for 4 days by coulter counter method; type: functional, cell-based; conditions: 22Rv1, 96 h; summary of the method: as §1
[5] = Half life in ovariectomized nu/nu mouse assessed (3-(4-morpholinopyrido [3',2':4,5] furo [3,2-d] pyrimidin-2-yl)phenyl)boronic acid at 10 mg/kg, po measured upto 24 hrs by UHPLC-MS analysis; type: ADME, organism-based; conditions: in vivo
Summary of the method: (§2)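 Female ovariectomized Nu/Nu mice, 4–6 weeks old, n = 5 per group. Single 10 mg/kg oral gavage in 5% DMSO/40% PEG 400/55% saline. Orbital-sinus blood was taken at 0.5, 1, 3, 8 and 24 h, one sampling per group, into EDTA. Plasma was spun at 4 °C and stored at −80 °C. The prodrug's boronic acid metabolite and phenol were quantified by C18 UHPLC–TSQ MS/MS with an acetonitrile/water 0.05% formic acid gradient.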

[6] = AUC in ovariectomized nu/nu mouse assessed (3-(4-morpholinopyrido [3',2':4,5] furo [3,2-d] pyrimidin-2-yl)phenyl)boronic acid at 10 mg/kg, ip measured upto 24 hrs by UHPLC-MS analysis; type: ADME, organism-based; parameters: time < 24 hr, dose 10 mg/kg, route intraperitoneal; conditions: in vivo
[7] = Drug concentration in ovariectomized nu/nu mouse plasma assessed 3-(4-morpholinopyrido [3',2':4,5] furo [3,2-d] pyrimidin-2-yl)phenol at 10 mg/kg, ip measured after 8 hrs by UHPLC-MS analysis; type: ADME, organism-based; conditions: in vivo
[8] = Cmax in ovariectomized nu/nu mouse assessed 3-(4-morpholinopyrido [3',2':4,5] furo [3,2-d] pyrimidin-2-yl)phenol at 10 mg/kg, po measured upto 24 hrs by UHPLC-MS analysis; type: ADME, organism-based; parameters: dose 10 mg/kg, route oral; conditions: in vivo; summary of the method: as §2
[9] = Drug concentration in ovariectomized nu/nu mouse plasma assessed (3-(4-morpholinopyrido [3',2':4,5] furo [3,2-d] pyrimidin-2-yl)phenyl)boronic acid at 10 mg/kg, po measured after 3 hrs by UHPLC-MS analysis; type: ADME, organism-based; conditions: in vivo; summary of the method: as §2
[10] = Drug concentration in ovariectomized nu/nu mouse plasma assessed (3-(4-morpholinopyrido [3',2':4,5] furo [3,2-d] pyrimidin-2-yl)phenyl)boronic acid at 10 mg/kg, ip measured after 3 hrs by UHPLC-MS analysis; type: ADME, organism-based; conditions: in vivo
[11] = Drug concentration in ovariectomized nu/nu mouse plasma assessed 3-(4-morpholinopyrido [3',2':4,5] furo [3,2-d] pyrimidin-2-yl)phenol at 10 mg/kg, po measured after 1 hr by UHPLC-MS analysis; type: ADME, organism-based; conditions: in vivo; summary of the method: as §2
[12] = AUC (0 to 24 hrs) in ovariectomized nu/nu mouse assessed (3-(4-morpholinopyrido [3',2':4,5] furo [3,2-d] pyrimidin-2-yl)phenyl)boronic acid at 10 mg/kg, po measured upto 24 hrs by UHPLC-MS analysis; type: ADME, organism-based; parameters: time < 24 hr, dose 10 mg/kg, route oral; conditions: in vivo; summary of the method: as §2
[13] = Drug concentration in ovariectomized nu/nu mouse plasma assessed (3-(4-morpholinopyrido [3',2':4,5] furo [3,2-d] pyrimidin-2-yl)phenyl)boronic acid at 10 mg/kg, ip measured after 1 hr by UHPLC-MS analysis; type: ADME, organism-based; conditions: in vivo
SK-OV-3 = assay: Antiproliferative activity against human SKOV3 cells assessed as reduction in cell viability incubated for 4 days by coulter counter method; type: functional, cell-based; conditions: SK-OV-3, 96 h
Summary of the method: (§3)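 Cells seeded at 50,000 per well in DMEM with 5% FBS, exposed to six concentrations of compound for 4 days; DMSO as vehicle control. Cell numbers counted on a Coulter counter; survival ratio = treated/vehicle cell count. IC50 taken from dose-response curves. Triplicate experiments, mean ± SD.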

[14] = Tmax in ovariectomized nu/nu mouse assessed 3-(4-morpholinopyrido [3',2':4,5] furo [3,2-d] pyrimidin-2-yl)phenol at 10 mg/kg, ip measured upto 24 hrs by UHPLC-MS analysis; type: ADME, organism-based; conditions: in vivo
[15] = Tmax in ovariectomized nu/nu mouse assessed 3-(4-morpholinopyrido [3',2':4,5] furo [3,2-d] pyrimidin-2-yl)phenol at 10 mg/kg, po measured upto 24 hrs by UHPLC-MS analysis; type: ADME, organism-based; conditions: in vivo; summary of the method: as §2
PC-3 = assay: Antiproliferative activity against human PC3 cells assessed as reduction in cell viability incubated for 4 days by coulter counter method; type: functional, cell-based; conditions: PC-3, 96 h; summary of the method: as §3
[16] = Tmax in ovariectomized nu/nu mouse assessed (3-(4-morpholinopyrido [3',2':4,5] furo [3,2-d] pyrimidin-2-yl)phenyl)boronic acid at 10 mg/kg, ip measured upto 24 hrs by UHPLC-MS analysis; type: ADME, organism-based; conditions: in vivo
[17] = Half life in ovariectomized nu/nu mouse assessed 3-(4-morpholinopyrido [3',2':4,5] furo [3,2-d] pyrimidin-2-yl)phenol at 10 mg/kg, ip measured upto 24 hrs by UHPLC-MS analysis; type: ADME, organism-based; conditions: in vivo
[18] = Drug concentration in ovariectomized nu/nu mouse plasma assessed 3-(4-morpholinopyrido [3',2':4,5] furo [3,2-d] pyrimidin-2-yl)phenol at 10 mg/kg, po measured after 8 hrs by UHPLC-MS analysis; type: ADME, organism-based; conditions: in vivo; summary of the method: as §2
[19] = Drug concentration in ovariectomized nu/nu mouse plasma assessed 3-(4-morpholinopyrido [3',2':4,5] furo [3,2-d] pyrimidin-2-yl)phenol at 10 mg/kg, ip measured after 24 hrs by UHPLC-MS analysis; type: ADME, organism-based; conditions: in vivo
[20] = Drug concentration in ovariectomized nu/nu mouse plasma assessed 3-(4-morpholinopyrido [3',2':4,5] furo [3,2-d] pyrimidin-2-yl)phenol at 10 mg/kg, po measured after 24 hrs by UHPLC-MS analysis; type: ADME, organism-based; conditions: in vivo; summary of the method: as §2
[21] = Drug concentration in ovariectomized nu/nu mouse plasma assessed (3-(4-morpholinopyrido [3',2':4,5] furo [3,2-d] pyrimidin-2-yl)phenyl)boronic acid at 10 mg/kg, po measured after 8 hrs by UHPLC-MS analysis; type: ADME, organism-based; conditions: in vivo; summary of the method: as §2
[22] = Drug concentration in ovariectomized nu/nu mouse plasma assessed (3-(4-morpholinopyrido [3',2':4,5] furo [3,2-d] pyrimidin-2-yl)phenyl)boronic acid at 10 mg/kg, ip measured after 24 hrs by UHPLC-MS analysis; type: ADME, organism-based; conditions: in vivo
[23] = Tmax in ovariectomized nu/nu mouse assessed (3-(4-morpholinopyrido [3',2':4,5] furo [3,2-d] pyrimidin-2-yl)phenyl)boronic acid at 10 mg/kg, po measured upto 24 hrs by UHPLC-MS analysis; type: ADME, organism-based; conditions: in vivo; summary of the method: as §2

CC1(C)OB(c2cccc(-c3nc(N4CCOCC4)c4oc5ncccc5c4n3)c2)OC1(C)C
IC50 (MDA-MB-231): 440 nM | Drug degradation [1]: 0 µM | Drug degradation [2]: 0.04 µM | Cp [3]: 5.4 ng/mL | Drug degradation [4]: 0.01 µM | IC50 (CWR22R): 660 nM | t1/2 [5]: 9.2 h | AUC [6]: 400.9 ng·h/mL | Cp [7]: 1 ng/mL | Cmax [8]: 8.2 ng/mL | Cp [9]: 516.2 ng/mL | Cp [10]: 28 ng/mL | Cp [11]: 8.2 ng/mL | AUC [12]: 8879.9 ng·h/mL | Cp [13]: 44.5 ng/mL | IC50 (SK-OV-3): 1330 nM | Tmax [14]: 30 min | Tmax [15]: 1 h | IC50 (PC-3): 720 nM | Tmax [16]: 1 h | t1/2 [17]: 12.4 h | Cp [18]: 4.1 ng/mL | Cp [19]: 0.4 ng/mL | Cp [20]: 0.7 ng/mL | Cp [21]: 354.2 ng/mL | Cp [22]: 6.5 ng/mL | Tmax [23]: 1 h
